We go through ten substances from ChEMBL document CHEMBL2390908, “Mapping the Vif-A3G interaction using peptide arrays: a basis for anti-HIV lead peptides” (Bioorg Med Chem, 2013).

Activity calls are given as the source filed them. The rule behind the calls is not given here.

The subject of data set [1] is Human immunodeficiency virus 1. As to the kind of experiment: Binding affinity to N-terminal His6-tagged HIV1 HXB2 Vif CTD (141 to 192 amino acids) expressed in Escherichia coli MC-1061 after overnight incubation by chemiluminescence assay. The method in brief: (§1)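 Immobilized peptide arrays blocked 4 h in 3.5% milk in 50 mM Tris-HCl pH 8, 150 mM NaCl, 1% Tween 20, then probed overnight at 4 °C with purified His-tagged protein in that buffer (full-length Vif 2 μM final; Vif CTD 7 μM final). Detection used anti-Vif mAb, HRP goat anti-mouse and chemiluminescence. Two experiments, duplicate arrays per slide.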

Data set [2] deals with Human immunodeficiency virus 1. As to the kind of experiment: Binding affinity to full length N-terminal His6-tagged HIV1 HXB2 Vif expressed in Escherichia coli MC-1061 after overnight incubation by chemiluminescence assay. The method in brief: as §1
For a further data set, the system named is 293T. As to the kind of experiment: Binding affinity to HIV1 Vif expressed in human 293T cells assessed as inhibition of A3G degradation at 100 uM after 24 hrs by Western blot analysis. Type of data set: cell-based. The following applies: Human immunodeficiency virus 1. The method in brief: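 293T cells co-transfected by calcium phosphate with Myc/His6-tagged A3G and HVif vectors (empty pcDNA3.1 in place of Vif as control). Medium replaced 8 h post-transfection, peptides added at 100 μM for a further 24 h. Lysates immunoblotted with anti-Myc (A3G) and anti-Vif antibodies. A3G bands quantified densitometrically, with A3G intensity in the no-Vif control set to 100%.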
On the technique in general: Immunoblotting shows a protein as a band on a membrane.

The subject of the next data set is H9. As to the kind of experiment: Cytotoxicity against human H9 cells at 50 to 100 uM after 2 hrs. Type of data set: cell-based. The note with it: h9, 2 h.
The subject of data set [3] is Human immunodeficiency virus 1. As to the kind of experiment: Antiviral activity against HIV1 infected in human H9 cells assessed as inhibition of viral propagation at 50 to 100 uM incubated for 2 hrs prior to infection measured on day 7 to 9 by MAGI assay. The data set is classed as functional, organism-based. A digest of the protocol:
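H9 cells, which express endogenous A3G, pretreated 2 h with peptides at 50 and 100 μM, then infected with wt HIV-1 HXBII at MOI 0.05. Media collected on days 5, 7 and 9 post-infection, and released-virus infectivity titered by MAGI assay.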

Turning to H-AGAKISIMTYSEFKH-OH, in data set [1], the result was inactive. In addition, in data set [2], the outcome was Active.
As to H-DGPRATMKIMNYDEF-OH, the result in data set [1] and in data set [2] was Active.
Regarding H-HQGCPFQPWDGLDEH-OH, in data set [1], the result was inactive. The result in data set [2] was Active.
On to H-LDVIPFWKLDLDQDY-OH, for which the inhibition entry with 293T was “Active”. The result in data set [1] and in data set [2] was Active. In the data set on H9, the Activity entry was “Non-toxic”. Moreover, the inhibition entry in data set [3] was “inactive”.
Take H-MRFFHWFSKWRKLHR-OH: the result in data set [1] and in data set [2] was Active.
With H-NTVWLCYEVKTKGPS-OH, the result in data set [1] and in data set [2] was Active.
For the substance H-QEMAKFISKNKHVSL-OH, the outcome in data set [1] and in data set [2] was Active.
With H-TFLAEDPKVTLTIFV-OH, the outcome in data set [1] and in data set [2] was Active.
Turning to H-WVRGRHETYLCYEVE-OH, the inhibition result (in the data set on 293T; in data set [3]) was “Active” each time. In addition, the outcome in data set [1] and in data set [2] was Active. Also, the Activity entry with H9 is on record as “Non-toxic”.
Turning to H-YSQRELFEPWNNLPK-OH, the result in data set [1] and in data set [2] was Active.
